The source made the active and inactive calls. The rule behind the calls is not given here.
Assays:
[1] = target: T1, Macrophage colony-stimulating factor 1 receptor (Homo sapiens, UniProt P07333); experiment: Inhibition of CSF1R (unknown origin) assessed as residual activity at 1 uM preincubated for 60 mins followed by ATP addition and measured after 1 hr by ADP-Glo assay relative to control; conditions: time 2.0 hrs
[2] = Cytotoxicity against CHO cells assessed as inhibition of cell growth; assay type: toxicity, cell-based, Cricetulus griseus; conditions: chinese hamster
[3] = target: T2, Platelet-derived growth factor receptor beta (Homo sapiens, UniProt P09619); experiment: Inhibition of PDGFRbeta (unknown origin) preincubated for 60 mins followed by ATP addition and measured after 1 hr by ADP-Glo assay
Method in brief: (§1)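 ADP-Glo luminescence assay. Kinase was preincubated with compound for 60 min at room temperature, then ATP/substrate was added and the reaction ran 1 h at 37 °C. ADP-Glo reagent was added for 40 min, then detection reagent for 30 min, and luminescence was read. Enzyme and ATP per target: KIT 20 ng/µL, 50 µM ATP; PDGFRα 2.5 ng/µL, 25 µM ATP; PDGFRβ 1.25 ng/µL, 25 µM ATP. IC50 was taken from the dose-response fit.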

[4] = target: Platelet-derived growth factor receptor alpha (Homo sapiens, UniProt P16234); experiment: Inhibition of PDGFRalpha (unknown origin) preincubated for 60 mins followed by ATP addition and measured after 1 hr by ADP-Glo assay; method in brief: as §1
[5] = Apparent volume of distribution in Sprague-Dawley rat at 1 mg/kg, iv; assay type: ADME, organism-based; conditions: in vivo, read-out: Vz
Method in brief: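 Sprague-Dawley rats dosed IV at 1 mg/kg or by oral gavage at 10 mg/kg. Parameters from plasma exposure: AUC(0-t), AUC(0-∞), MRT, T1/2, Tmax, Vz, CLz, Cmax. Values are mean ± SD from three animals.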

[6] = system: BaF3; experiment: Antiproliferative activity against mouse BaF3 cells transfected with TEL fused PDGFRalpha assessed as cell growth inhibition incubated for 72 hrs by CCK-8 assay; assay type: functional
Method in brief: (§2)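 Kinase-transformed isogenic BaF3 lines grown in RPMI 1640 with 10% FBS, 2% L-glutamine and pen/strep at 37 °C, 5% CO2. Seeded at 1500-3000 cells/well and treated with a compound concentration series for 72 h. Viability read by CCK8 absorbance at 450 nm.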

[7] = system: MV4-11; experiment: Inhibition of ERK phosphorylation at Thr202/Tyr204 residues in human MV4-11 cells harboring FLT3-ITD mutant incubated for 4 hrs by Western blot analysis; assay type: cell-based; conditions: dose 0.01-3 µM
Method in brief: (§3)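 Cells were exposed to the compound at a series of concentrations for 4 h, and whole-cell lysates were analysed by Western blot. MV4-11 cells were grown in IMDM with 10% FBS. MOLM13 and MOLM14 cells were grown in RPMI 1640 with 10% FBS. All cultures were kept at 37 °C with 5% CO2.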

[8] = Toxicity in nu/nu mouse xenografted with human MV4-11 cells assessed as reduction in body weight at 25 to 100 mg/kg/day, po administered via gavage for 28 days; assay type: organism-based; conditions: in vivo, 672 h, dose 25-100 mg/kg/day, time 28 day
Method in brief: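 Mice were inoculated with MV4-11 cells. Once tumours reached a mean volume of about 200 mm3, animals received vehicle or compound orally once daily for 28 days. Body weight was tracked and expressed relative to the initial weight, which was set as 100%.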

[9] = target: T3, Signal transducer and activator of transcription 5A (Homo sapiens) (UniProt P42229); experiment: Inhibition of STAT5 phosphorylation at Tyr694 residue in human MOLM-14 cells harboring FLT3-ITD mutant incubated for 4 hrs by Western blot analysis; assay type: cell-based; conditions: dose 0.01-3 µM; method in brief: as §3
T3 sequence (whole entry): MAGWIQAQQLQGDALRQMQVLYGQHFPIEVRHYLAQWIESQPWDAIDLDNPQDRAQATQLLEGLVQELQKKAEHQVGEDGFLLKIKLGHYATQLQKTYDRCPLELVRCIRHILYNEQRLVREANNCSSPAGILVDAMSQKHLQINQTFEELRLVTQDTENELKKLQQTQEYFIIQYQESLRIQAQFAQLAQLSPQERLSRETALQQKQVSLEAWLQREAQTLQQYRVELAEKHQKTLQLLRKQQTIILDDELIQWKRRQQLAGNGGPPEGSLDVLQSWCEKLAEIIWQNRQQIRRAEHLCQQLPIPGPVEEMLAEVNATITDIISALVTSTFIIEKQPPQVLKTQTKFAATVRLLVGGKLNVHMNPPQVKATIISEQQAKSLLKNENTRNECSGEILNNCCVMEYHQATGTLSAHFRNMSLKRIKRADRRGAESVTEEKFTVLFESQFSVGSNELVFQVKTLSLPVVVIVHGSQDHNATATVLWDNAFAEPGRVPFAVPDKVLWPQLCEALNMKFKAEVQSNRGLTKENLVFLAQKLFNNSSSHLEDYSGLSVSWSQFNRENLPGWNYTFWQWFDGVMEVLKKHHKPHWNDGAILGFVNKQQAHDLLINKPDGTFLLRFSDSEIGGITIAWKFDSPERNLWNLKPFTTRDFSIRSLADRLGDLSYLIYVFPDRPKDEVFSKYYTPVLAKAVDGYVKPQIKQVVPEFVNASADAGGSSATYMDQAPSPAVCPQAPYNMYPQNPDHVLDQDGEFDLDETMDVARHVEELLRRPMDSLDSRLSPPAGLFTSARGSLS

[10] = system: BaF3; experiment: Antiproliferative activity against mouse BaF3 cells transfected with FLT3 ITD mutant harboring HVDFREYEYD sequence from MV4-11 cells assessed as cell growth inhibition incubated for 72 hrs by CCK-8 assay; assay type: functional; method in brief: as §2
[11] = system: MV4-11; experiment: Inhibition of AKT phosphorylation at Ser473 residue in human MV4-11 cells harboring FLT3-ITD mutant incubated for 4 hrs by Western blot analysis; assay type: cell-based; conditions: dose 0.01-3 µM; method in brief: as §3
[12] = system: MV4-11; experiment: Induction of cell cycle arrest in human MV4-11 cells harboring FLT3-ITD mutant assessed as accumulation of cells at G0/G1 phase at 0.1 uM incubated for 24 hrs by RNase/PI staining based flow cytometry analysis; assay type: functional
[13] = system: BaF3; experiment: Antiproliferative activity against mouse BaF3 cells transfected with FLT3 ITD mutant harboring DFREYE sequence from MOLM-13 cells assessed as cell growth inhibition incubated for 72 hrs by CCK-8 assay; assay type: functional; method in brief: as §2
[14] = target: T1, Macrophage colony-stimulating factor 1 receptor; experiment: Inhibition of CSF1R (unknown origin) preincubated for 60 mins followed by ATP addition and measured after 1 hr by ADP-Glo assay
[15] = target: T2, Platelet-derived growth factor receptor beta; experiment: Inhibition of PDGFRbeta (unknown origin) assessed as residual activity at 1 uM preincubated for 60 mins followed by ATP addition and measured after 1 hr by ADP-Glo assay relative to control; conditions: time 2.0 hrs
[16] = system: MOLM-14; experiment: Inhibition of ERK phosphorylation at Thr202/Tyr204 residues in human MOLM-14 cells harboring FLT3-ITD mutant incubated for 4 hrs by Western blot analysis; assay type: cell-based; conditions: dose 0.01-3 µM; method in brief: as §3

T1 sequence (P07333 whole entry): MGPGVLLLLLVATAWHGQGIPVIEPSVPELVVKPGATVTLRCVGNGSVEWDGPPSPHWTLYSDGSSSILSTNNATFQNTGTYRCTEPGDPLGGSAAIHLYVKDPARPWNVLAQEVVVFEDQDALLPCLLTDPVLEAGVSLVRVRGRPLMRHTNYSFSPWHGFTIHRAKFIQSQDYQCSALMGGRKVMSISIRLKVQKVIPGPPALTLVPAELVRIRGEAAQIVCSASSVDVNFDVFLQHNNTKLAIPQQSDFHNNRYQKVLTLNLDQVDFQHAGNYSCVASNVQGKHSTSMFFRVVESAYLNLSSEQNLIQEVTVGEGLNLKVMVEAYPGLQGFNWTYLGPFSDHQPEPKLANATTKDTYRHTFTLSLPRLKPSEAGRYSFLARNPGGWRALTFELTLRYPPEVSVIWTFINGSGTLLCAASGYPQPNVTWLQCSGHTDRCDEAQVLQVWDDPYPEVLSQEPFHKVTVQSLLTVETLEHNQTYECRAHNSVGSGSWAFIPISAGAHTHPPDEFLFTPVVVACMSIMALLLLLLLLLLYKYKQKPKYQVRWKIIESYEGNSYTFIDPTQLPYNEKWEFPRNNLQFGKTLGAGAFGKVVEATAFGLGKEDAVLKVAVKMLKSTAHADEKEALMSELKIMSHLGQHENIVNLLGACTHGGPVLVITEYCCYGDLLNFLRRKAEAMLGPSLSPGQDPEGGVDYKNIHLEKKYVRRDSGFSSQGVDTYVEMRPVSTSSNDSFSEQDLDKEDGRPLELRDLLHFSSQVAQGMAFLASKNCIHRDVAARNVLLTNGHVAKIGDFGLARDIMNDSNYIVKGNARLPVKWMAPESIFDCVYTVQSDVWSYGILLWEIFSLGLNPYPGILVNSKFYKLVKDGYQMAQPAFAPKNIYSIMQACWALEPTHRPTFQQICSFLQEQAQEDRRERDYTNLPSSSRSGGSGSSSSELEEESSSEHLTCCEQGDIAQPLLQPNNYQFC
T2 sequence (P09619 whole entry): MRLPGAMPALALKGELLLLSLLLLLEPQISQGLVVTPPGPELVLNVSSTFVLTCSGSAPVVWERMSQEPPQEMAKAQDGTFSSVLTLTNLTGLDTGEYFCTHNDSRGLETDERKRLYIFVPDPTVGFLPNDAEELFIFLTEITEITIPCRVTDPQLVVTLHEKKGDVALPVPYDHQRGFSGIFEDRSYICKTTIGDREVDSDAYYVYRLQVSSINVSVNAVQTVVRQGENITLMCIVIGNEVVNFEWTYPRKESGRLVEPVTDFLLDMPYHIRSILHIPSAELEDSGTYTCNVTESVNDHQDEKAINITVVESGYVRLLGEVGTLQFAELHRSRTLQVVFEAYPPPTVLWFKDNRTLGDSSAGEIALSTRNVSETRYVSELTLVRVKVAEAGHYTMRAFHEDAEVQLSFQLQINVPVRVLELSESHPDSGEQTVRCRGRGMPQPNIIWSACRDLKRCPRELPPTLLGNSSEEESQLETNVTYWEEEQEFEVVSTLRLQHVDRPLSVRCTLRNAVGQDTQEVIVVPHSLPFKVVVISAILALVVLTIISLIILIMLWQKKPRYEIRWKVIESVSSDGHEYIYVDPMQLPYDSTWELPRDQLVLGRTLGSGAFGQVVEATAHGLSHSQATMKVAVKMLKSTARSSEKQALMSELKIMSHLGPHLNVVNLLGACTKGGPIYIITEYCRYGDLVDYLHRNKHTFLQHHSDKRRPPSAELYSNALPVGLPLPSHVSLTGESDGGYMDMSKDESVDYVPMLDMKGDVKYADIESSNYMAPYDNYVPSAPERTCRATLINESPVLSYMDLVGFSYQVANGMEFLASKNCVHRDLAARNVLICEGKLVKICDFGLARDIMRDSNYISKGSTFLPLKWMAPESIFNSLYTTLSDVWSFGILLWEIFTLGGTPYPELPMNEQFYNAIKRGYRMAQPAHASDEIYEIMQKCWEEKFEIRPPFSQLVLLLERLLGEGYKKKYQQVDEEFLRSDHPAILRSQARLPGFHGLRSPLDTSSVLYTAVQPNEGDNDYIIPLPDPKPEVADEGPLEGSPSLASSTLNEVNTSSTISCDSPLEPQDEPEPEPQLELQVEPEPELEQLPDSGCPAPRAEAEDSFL
Sequence of Platelet-derived growth factor receptor alpha (P16234 whole entry): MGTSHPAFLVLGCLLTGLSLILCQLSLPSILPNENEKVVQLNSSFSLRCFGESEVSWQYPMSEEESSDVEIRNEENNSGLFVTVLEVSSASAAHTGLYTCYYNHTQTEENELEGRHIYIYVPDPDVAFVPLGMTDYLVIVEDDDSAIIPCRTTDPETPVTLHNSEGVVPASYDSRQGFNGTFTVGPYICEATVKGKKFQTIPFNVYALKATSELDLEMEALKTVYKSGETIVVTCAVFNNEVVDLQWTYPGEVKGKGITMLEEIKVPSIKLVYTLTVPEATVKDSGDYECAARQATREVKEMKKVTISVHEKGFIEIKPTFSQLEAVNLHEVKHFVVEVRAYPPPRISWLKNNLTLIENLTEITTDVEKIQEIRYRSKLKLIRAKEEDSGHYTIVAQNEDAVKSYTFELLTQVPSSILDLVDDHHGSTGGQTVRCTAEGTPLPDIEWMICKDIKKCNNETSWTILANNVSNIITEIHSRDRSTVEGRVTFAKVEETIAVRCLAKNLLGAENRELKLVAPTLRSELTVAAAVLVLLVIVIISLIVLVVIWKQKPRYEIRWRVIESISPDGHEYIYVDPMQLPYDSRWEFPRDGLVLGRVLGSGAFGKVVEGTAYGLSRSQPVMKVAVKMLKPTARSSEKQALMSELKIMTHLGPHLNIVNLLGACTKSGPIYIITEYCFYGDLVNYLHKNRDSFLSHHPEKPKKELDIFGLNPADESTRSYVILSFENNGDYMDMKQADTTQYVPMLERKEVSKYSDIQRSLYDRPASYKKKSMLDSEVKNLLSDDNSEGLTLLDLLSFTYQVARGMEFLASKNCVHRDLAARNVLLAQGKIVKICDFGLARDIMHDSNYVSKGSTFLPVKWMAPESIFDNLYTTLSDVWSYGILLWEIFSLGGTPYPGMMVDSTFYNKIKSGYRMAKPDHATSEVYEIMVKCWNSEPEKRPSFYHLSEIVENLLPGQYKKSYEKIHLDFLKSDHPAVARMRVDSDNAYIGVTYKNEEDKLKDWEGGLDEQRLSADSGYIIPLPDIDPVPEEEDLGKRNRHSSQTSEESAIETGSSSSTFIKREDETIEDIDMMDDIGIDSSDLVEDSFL

Structure (SMILES): CC(=O)Nc1cc(Oc2ccc(NC(=O)Cc3ccccc3C(F)(F)F)cc2)ncn1
- Activity [1]: 2.4%
- GI50 [2]: > 10000 nM
- IC50 [3]: 207 nM
- IC50 [4]: 83.8 nM
- Vd [5]: 1.2 L/kg
- GI50 [6]: 7 nM
- inhibition [7]: Dose-Dependent Effect
- Activity [8]: Non-Toxic
- inhibition [9]: Dose-Dependent Effect
- GI50 [10]: 32 nM
- inhibition [11]: Dose-Dependent Effect
- Activity [12]: Active
- GI50 [13]: 82 nM
- IC50 [14]: 212 nM
- Activity [15]: 0.15%
- inhibition [16]: Dose-Dependent Effect

Reference: ChEMBL document CHEMBL5260841, “Discovery of N-(4-(6-Acetamidopyrimidin-4-yloxy)phenyl)-2-(2-(trifluoromethyl)phenyl)acetamide (CHMFL-FLT3-335) as a Potent FMS-like Tyrosine Kinase 3 Internal Tandem Duplication (FLT3-ITD) Mutant Selective Inhibitor for Acute Myeloid Leukemia” (J Med Chem, 2019)
